Data set [1] is filed under the species Homo sapiens. Kind of data set: Inhibition of human recombinant synovial PLA2 by at 5 uM. The method, boiled down: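 Single peptide concentration of 5 µM against purified human synovial type IIA sPLA2 (0.85 pmol), with [3H]arachidonate-labeled E. coli membranes as substrate in 100 mM Tris-HCl, 25 mM CaCl2, pH 7.5. Released label was counted by liquid scintillation, in triplicate. Results are % inhibition relative to enzyme preincubated with buffer alone; groups were compared by one-way ANOVA with Dunnett's test.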

Data set [2] can be described thus: Inhibition of human recombinant synovial PLA2. The method, boiled down:
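Purified human synovial type IIA sPLA2 (0.85 pmol) was preincubated with peptide (1-250 range) and then reacted with [3H]arachidonate-labeled E. coli membranes in 100 mM Tris-HCl, 25 mM CaCl2, pH 7.5. Released [3H]arachidonate was counted by liquid scintillation, in triplicate. IC50 (mean ± SD) was obtained from sigmoid curves by nonlinear regression of % inhibition versus buffer-only control.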

Data set [3] is filed under the species Homo sapiens. Kind of data set: Inhibition of IL-1-beta-induced sPLA2 production in human RASFs at 5 uM by ELISA. It is filed as functional. In a few lines:
(§1)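 Primary synovial fibroblasts from three RA knee-replacement patients, passages 3-8, grown to confluence and serum-starved 16 h. Cells were preincubated 1 h at 37 °C with 5 µM peptide or vehicle (0.1% DMSO final), then given hrIL-1β 10 ng/mL for 24 h. Supernatants were stored at -20 °C, and type IIA sPLA2 or MMP-1/-2/-9 was measured by ELISA in triplicate.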

A short description of data set [4]: Toxicity against human RASF at 1 to 10 uM after 24 hrs. The method, boiled down: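 Primary RA synovial fibroblasts (passages 3-8) were exposed to peptide at 1, 5 and 10 µM for 24 h. Viability was read by the XTT cell proliferation assay.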
The species named for data set [5] is Homo sapiens. Briefly: Inhibition of IL-1-beta-induced MMP1 levels in human RASFs after 1 hr by ELISA. Type of data set: functional. The method, boiled down:
as §1
(In general: An ELISA detects its analyte on a solid surface through an enzyme-linked reagent.)

For data set [6], the species on record is Homo sapiens. Kind of data set: Inhibition of IL-1-beta-induced MMP2 levels in human RASFs after 1 hr by ELISA. Type of data set: functional. In a few lines: as §1
The species entered for data set [7] is Homo sapiens. Kind of data set: Inhibition of IL-1-beta-induced MMP9 levels in human RASFs after 1 hr by ELISA. Type of data set: functional. In a few lines: as §1
For data set [8], the species on record is Homo sapiens. Kind of data set: Effect on IL-1-beta-stimulated TIMP2 production in human RASFs. Type of data set: functional.
For data set [9], the species on record is Homo sapiens. Briefly: Inhibition of IL-1-beta-induced sPLA2 production in human RASFs by ELISA. Type of data set: functional. The method, boiled down:
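RA synovial fibroblasts (passages 3-8, serum-starved 16 h) were preincubated 1 h at 37 °C with peptide (1, 2.5, 5 or 10 µM) or vehicle (0.1% DMSO final), then cultured a further 24 h with or without IL-1β 10 ng/mL. Supernatant sPLA2-IIA was measured by EIA in triplicate; mean ± SD from a representative of three RASF lines.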

For data set [10], the species on record is Homo sapiens. Kind of data set: Inhibition of IL-1-beta-induced MMP1 gene expression in human RASFs by QRT-PCR. It is filed as functional. In a few lines:
(§2)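 Primary synovial fibroblasts from three RA patients (passages 3-8), grown to confluence in DMEM/10% FBS and serum-starved 16 h. Preincubated 1 h with 5 µM peptide or vehicle (0.1% DMSO final), then stimulated 24 h with hrIL-1β 10 ng/mL. Cells from 3 flasks pooled per group, total RNA isolated and DNase-treated, then transcripts quantified by qRT-PCR. Unstimulated cells served as controls.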

Data set [11] is filed under the species Homo sapiens. Briefly: Inhibition of IL-1-beta-induced MMP2 gene expression in human RASFs by QRT-PCR. It is filed as functional. In a few lines: as §2
Data set [12] is filed under the species Homo sapiens. Briefly: Inhibition of IL-1-beta-induced MMP9 gene expression in human RASFs by QRT-PCR. It is filed as functional. The method, boiled down:
as §2

The species named for data set [13] is Homo sapiens. Kind of data set: Inhibition of IL-1-beta-induced sPLA2 gene expression in human RASFs by QRT-PCR. Type of data set: functional. In a few lines: as §2
The species entered for data set [14] is Homo sapiens. Kind of data set: Inhibition of IL-1-beta-induced TIMPs gene expression in human RASFs by QRT-PCR. It is filed as functional. The method, boiled down:
as §2

The species entered for data set [15] is Oryctolagus cuniculus. Kind of data set: Inhibition of IL-1-beta-induced MMP1 gene expression in rabbit HIG82 cells by QRT-PCR. It is filed as functional, cell-based. In a few lines:
(§3)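 Rabbit HIG-82 fibroblast-like synoviocytes were grown in Ham's F-12/10% FBS to 80% confluence. They were serum-starved 2 h with or without 5 µM peptide; controls got medium or vehicle (0.1% DMSO). Cells were then stimulated 24 h with rhIL-1β 5 ng/mL, washed in cold PBS, RNA extracted, and transcripts measured by qRT-PCR.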

The species named for data set [16] is Oryctolagus cuniculus. Kind of data set: Inhibition of IL-1-beta-induced MMP2 gene expression in rabbit HIG82 cells by QRT-PCR. It is filed as functional, cell-based. The method, boiled down:
as §3

Data set [17] is filed under the species Oryctolagus cuniculus. Briefly: Inhibition of IL-1-beta-induced MMP9 gene expression in rabbit HIG82 cells by QRT-PCR. It is filed as functional, cell-based. The method, boiled down:
as §3

For data set [18], the species on record is Oryctolagus cuniculus. Briefly: Inhibition of IL-1-beta-induced sPLA2 gene expression in rabbit HIG82 cells by QRT-PCR. Type of data set: functional, cell-based. In a few lines: as §3
The species named for data set [19] is Oryctolagus cuniculus. Kind of data set: Inhibition of IL-1-beta-induced TIMPs gene expression in rabbit HIG82 cells by QRT-PCR. Type of data set: functional, cell-based. The method, boiled down:
as §3

pIC50: −log10 of the molar value. Active and inactive are the calls of the source. The calls are words filed in the database; no cut-off is given here.

As a reminder, the inhibition is the percentage by which the read-out fell short of the control. As usually defined, the pIC50 is −log10 of the IC50, conventionally taken in molar units. In the case of `CC[C@H](C)[C@@H](NC(=O)[C@@H](N)CC(=O)O)C(=O)N[C@@H](Cc1cnc[nH]1)C(=O)N[C@H](C(=O)N[C@@H](Cc1c[nH]c2ccccc12)C(=O)N[C@@H](CC(=O)O)C(=O)NCC(=O)N[C@H](C(=O)O)C(C)C)C(C)C`, the inhibition in the data set listed under Homo sapiens [1] stood at 45.9%. Further, the pIC50 in [2] was 5.24.
In the case of `CC[C@H](C)[C@@H](NC(=O)[C@H](CC(=O)O)NC(=O)[C@@H](NC(=O)[C@@H](N)CCCNC(=N)N)C(C)C)C(=O)N[C@@H](Cc1cnc[nH]1)C(=O)N[C@H](C(=O)N[C@@H](Cc1c[nH]c2ccccc12)C(=O)N[C@@H](CC(=O)O)C(=O)NCC(=O)N[C@H](C(=O)O)C(C)C)C(C)C`, the inhibition in the data set filed under Homo sapiens [1] was found to be 59.5%. The pIC50 in data set [2] was 5.44.
As for `CC[C@H](C)[C@@H](NC(=O)[C@H](CC(=O)O)NC(=O)[C@@H](N)C(C)C)C(=O)N[C@@H](Cc1cnc[nH]1)C(=O)N[C@H](C(=O)N[C@@H](Cc1c[nH]c2ccccc12)C(=O)N[C@@H](CC(=O)O)C(=O)NCC(=O)N[C@H](C(=O)O)C(C)C)C(C)C`, the inhibition in the data set filed under Homo sapiens [1] is 56.4%. Moreover, the pIC50 in data set [2] is 5.42.
Turning to `CC[C@H](C)[C@@H](NC(=O)[C@H](CC(=O)O)NC(=O)[C@@H](NC(=O)[C@H](CCCNC(=N)N)NC(=O)CN)C(C)C)C(=O)N[C@@H](Cc1cnc[nH]1)C(=O)N[C@H](C(=O)N[C@@H](Cc1c[nH]c2ccccc12)C(=O)N[C@@H](CC(=O)O)C(=O)NCC(=O)N[C@H](C(=O)O)C(C)C)C(C)C`, the inhibition in the data set filed under Homo sapiens [1] was 14.2%.
Turning to `CCc1c(C(=O)C(N)=O)c2c(OCC(=O)O)cccc2n1Cc1ccccc1` [VARESPLADIB], the outcome in the data set listed under Homo sapiens [3], in the data set listed under Homo sapiens [5], in the data set filed under Homo sapiens [6] and in the data set listed under Homo sapiens [7] was Active. Moreover, in data set [4], the Activity result was “Non-toxic”. In the data set filed under Homo sapiens [8], the outcome was inactive.
For H-IHVWDGV-OH, in the data set listed under Homo sapiens [1], the inhibition was 35.4%. The pIC50 in data set [2] was 5.21.
H-LGRVDIHVWDGV-OH: the inhibition in the data set filed under Homo sapiens [1] was found to be 34.2%.
With H-LGRVDIHVWDGVY-OH, the inhibition in the data set listed under Homo sapiens [1] was determined as 48.7%. Besides, the pIC50 in data set [2] is 5.23.
Turning to H-LGRVDIHVWDGVYI-OH, in the data set filed under Homo sapiens [1], the inhibition was 49.7%. Moreover, the pIC50 in data set [2] is 5.24.
As to H-LGRVDIHVWDGVYIR-OH, the inhibition in the data set filed under Homo sapiens [1] is 51%. In addition, the pIC50 in data set [2] is 5.24.
On to H-LGRVDIHVWDGVYIRG-OH, for which, in the data set listed under Homo sapiens [1], the inhibition amounted to 52.4%. Besides, the pIC50 in data set [2] was 5.25.
The matching figures for H-LGRVDIHVWDGVYIRGR-OH: 55.6% and 5.28.
Turning to H-VDIHVWAGV-OH, the inhibition in the data set listed under Homo sapiens [1] was found to be 48.5%. Besides, the pIC50 in data set [2] was 5.26.
For H-VDIHVWDGVVDIHVWDGV-OH, in the data set listed under Homo sapiens [1], the inhibition was 74.5%. Moreover, the pIC50 in [2] was 5.92. The Activity entry in the data set filed under Homo sapiens [9] is “Dose-dependent effect”; in [4], “Non-toxic”. The outcome in the data set listed under Homo sapiens [3], in the data set filed under Homo sapiens [5], in the data set listed under Homo sapiens [6], in the data set listed under Homo sapiens [7], in the data set listed under Homo sapiens [10] and in the data set listed under Homo sapiens [11] was Active. Further, the result in the data set listed under Homo sapiens [12], in the data set listed under Homo sapiens [13], in the data set filed under Oryctolagus cuniculus [15], in the data set listed under Oryctolagus cuniculus [16], in the data set filed under Oryctolagus cuniculus [17] and in the data set listed under Oryctolagus cuniculus [18] was Active. The result in the data set filed under Homo sapiens [8], in the data set filed under Homo sapiens [14] and in the data set filed under Oryctolagus cuniculus [19] was inactive.
Take H-VDIHVWEGV-OH: the inhibition in the data set listed under Homo sapiens [1] turned out to be 57.6%. Besides, the pIC50 in data set [2] was 5.31.
Regarding H-VDIHVWSGV-OH, the inhibition in the data set listed under Homo sapiens [1] was 52.5%. The pIC50 in [2] was 5.28.

These data come from ChEMBL document CHEMBL1138293, “Novel peptide inhibitors of human secretory phospholipase A2 with antiinflammatory activity: solution structure and molecular modeling” (J Med Chem, 2007).
